Results on 21 compounds are retold here after ChEMBL document CHEMBL3758119, “Functionalized imidazolium and benzimidazolium salts as paraoxonase 1 inhibitors: Synthesis, characterization and molecular docking studies” (Bioorg Med Chem, 2016).

Assay [1] concerns the target T1, Serum paraoxonase/arylesterase 1 (Homo sapiens, UniProt P27169). As to the kind of experiment: Inhibition of human serum PON1 using paraoxon as substrate by spectrophotometric analysis. A digest of the protocol:
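PON1 purified from human serum (ammonium sulphate precipitation, then hydrophobic interaction chromatography; stored with 2 mM CaCl2). Paraoxon 2 mM final; p-nitrophenol release followed at 412 nm for 2 min at 37 °C. Five inhibitor concentrations tested. Activity without compound taken as 100%. Measured in duplicate and corrected for non-enzymatic hydrolysis. IC50 read from activity-percentage graphs.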

In assay [2] the target is T1, Serum paraoxonase/arylesterase 1. As to the kind of experiment: Competitive inhibition of human serum PON1 using paraoxon as substrate by Lineweaver-Burk plot analysis. The method in brief: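 Human serum PON1 purified by ammonium sulphate precipitation (60–80%) and hydrophobic interaction chromatography, stored with 2 mM CaCl2. Paraoxon hydrolysis followed by p-nitrophenol appearance at 412 nm for 2 min at 37 °C, pH 8.00. Eight paraoxon concentrations (0.5–1.2 mM) run at two inhibitor concentrations (6.7 µM and 4.7 µM). Readings taken in duplicate and corrected for non-enzymatic hydrolysis. Ki and inhibition type taken from Lineweaver–Burk plots.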

Molecules are shown by their SMILES.

T1 sequence (P27169 whole entry): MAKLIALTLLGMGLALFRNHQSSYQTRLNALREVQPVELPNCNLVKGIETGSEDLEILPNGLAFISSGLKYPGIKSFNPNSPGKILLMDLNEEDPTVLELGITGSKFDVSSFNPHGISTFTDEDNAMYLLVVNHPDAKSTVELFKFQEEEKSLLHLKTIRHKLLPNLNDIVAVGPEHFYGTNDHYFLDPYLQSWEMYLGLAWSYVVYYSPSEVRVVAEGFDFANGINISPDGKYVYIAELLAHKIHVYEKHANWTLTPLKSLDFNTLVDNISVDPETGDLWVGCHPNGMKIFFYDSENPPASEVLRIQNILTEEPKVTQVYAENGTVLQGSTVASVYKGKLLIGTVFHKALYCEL

`Cc1ccc(-c2cc3cc(O)c(O)cc3oc2=O)cc1`: the IC50 in assay [1] (read-out: IC50) came to 3 µM.

On to `Cc1ccc2c(CCl)cc(=O)oc2c1C`, for which the IC50 in assay [1] (read-out: IC50) was determined as 21.4 µM.

Turning to `Cn1cc[n+](Cn2nnc3ccccc32)c1.[Cl-]`, in assay [1], the IC50 entry is reported as “Not Active”.

In the case of `[Cl-].c1ccc2c(c1)nnn2Cn1c[n+](Cn2nnc3ccccc32)c2ccccc21`, the IC50 entry in assay [1] is on record as “Not Active”.

Turning to `CC(C)(C)c1ccc2oc(=O)cc(C[n+]3cn(Cn4nnc5ccccc54)c4ccccc43)c2c1`, the half-inhibitory concentration (IC50) in assay [1] (read-out: IC50) came to 627 µM.

In the case of `CCCCn1cc[n+](Cc2nc3ccccc3[nH]2)c1`, the IC50 in assay [1] (read-out: IC50) was 29 µM.

For the compound `Cc1ccc2c(C[n+]3cn(Cn4nnc5ccccc54)c4ccccc43)cc(=O)oc2c1C`, the half-maximal inhibitory concentration (IC50) in assay [1] (read-out: IC50) came out at 237 µM.

Take `Cc1cc(C)c2c(C[n+]3ccn(C)c3C)cc(=O)oc2c1`: the half-inhibitory concentration (IC50) in assay [1] (read-out: IC50) turned out to be 317 µM.

For the compound `CCCCn1cc[n+](Cc2cc(=O)oc3cc(C)cc(C)c23)c1`, the concentration for half-maximal inhibition (IC50) in assay [1] (read-out: IC50) worked out at 6.37 µM. In assay [2], the affinity corresponds to a Ki of 2.39 µM.

Turning to `Cc1cc(C)c2c(C[n+]3ccn(C)c3)cc(=O)oc2c1`, the IC50 in assay [1] (read-out: IC50) was 23.7 µM.

On to `Cc1n(C)cc[n+]1Cn1nnc2ccccc21.[Cl-]`, for which, in assay [1], the 50% inhibitory concentration (IC50) entry is “Not Active”.

Turning to `O=C1COc2ccc(C(=O)C[n+]3cn(Cn4nnc5ccccc54)c4ccccc43)cc2N1`, in assay [1] (read-out: IC50), the concentration for half-maximal inhibition (IC50) came to 8.76 µM.

Consider `CCCC[n+]1cn(Cn2nnc3ccccc32)c2ccccc21`, for which the IC50 in assay [1] (read-out: IC50) amounted to 3330 µM.

For the compound `COc1cc(C[n+]2cn(Cn3nnc4ccccc43)c3ccccc32)cc(OC)c1OC.[Cl-]`, the IC50 entry in assay [1] is listed as “Not Active”.

Take `c1ccc(C[n+]2cn(Cn3nnc4ccccc43)c3ccccc32)cc1`: the IC50 in assay [1] (read-out: IC50) turned out to be 2060 µM.

For `Cc1cc(C)c2c(CCl)cc(=O)oc2c1`, the IC50 in assay [1] (read-out: IC50) was 31.4 µM.

As to `CCCCn1cc[n+](Cn2nnc3ccccc32)c1.[Cl-]`, in assay [1], the 50% inhibitory concentration (IC50) result is on record as “Not Active”.

With `CC(C)(C)c1ccc2oc(=O)cc(CCl)c2c1`, the IC50 in assay [1] (read-out: IC50) turned out to be 40 µM.

`Cn1cc[n+](Cc2nc3ccccc3[nH]2)c1`: in assay [1] (read-out: IC50), the IC50 is 19 µM.

Take `c1ccc2c(c1)ncn2Cn1nnc2ccccc21`: the 50% inhibitory concentration (IC50) in assay [1] (read-out: IC50) was determined as 564 µM.

For `Cc1n(C)cc[n+]1Cc1nc2ccccc2[nH]1`, the 50% inhibitory concentration (IC50) in assay [1] (read-out: IC50) is 626 µM.
